From PubChem BioAssay
A selection: hits, their analogues and other compounds. The true share with any hit is near 2%.
NR2E3 ag-1 = NR2E3 agonists in two-hybrid cells, primary screen, cell-based, luminescence, CHO-S, Gal4-NCOR/VP16-NR2E3; Photoreceptor-specific nuclear receptor (Homo sapiens), Q9Y5X4; luciferase; inhibition of corepressor binding, % at 3.98 µM; actives 0.35% (n = 360,000);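 active = inhibition above the mean of all tested compounds plus 3 SD, cut at about 70% in these data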;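 also: 0% = DMSO with NR2E3 transfected cells and 100% = cells lacking NR2E3 construct; higher means lower luciferase signal from less NR2E3 corepressor binding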
Rev-erbA mod = modulators of Rev-erb alpha DNA binding, primary screen, biochemical, FITC-DNA, fluorescence polarization, uHTS. activity, % at 10 µM. AID 1259318, 2017. Nuclear receptor subfamily 1 group D member 1 (Homo sapiens), P20393. actives 0.79% (n = 370,000). Rev-erbα–FITC-DNA binding, 90 min;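 active = activity above about 14%, limit read from the data; passing the limit was not always enough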;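 also: 0% = DMSO wells with 35 nM protein and 100% = DMSO wells with 750 nM protein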
Neddyl block = inhibitors of cullin neddylation, primary screen, biochemical, TR-FRET, uHTS, NAE and Ubc12. NEDD8-conjugating enzyme Ubc12 (Homo sapiens) + NEDD8-activating enzyme E1 regulatory …. calls only at 25 µM. actives 0.58% (n = 360,000). AID 651699, 2012; in the data active = inhibition above about 36%
Target sequence (P61081 whole entry, looked up): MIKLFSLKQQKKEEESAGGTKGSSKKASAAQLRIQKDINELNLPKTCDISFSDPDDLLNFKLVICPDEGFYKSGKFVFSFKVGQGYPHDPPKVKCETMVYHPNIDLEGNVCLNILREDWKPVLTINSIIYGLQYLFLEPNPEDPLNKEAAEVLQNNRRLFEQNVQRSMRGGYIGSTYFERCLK
Target sequence (Q13564 whole entry, looked up): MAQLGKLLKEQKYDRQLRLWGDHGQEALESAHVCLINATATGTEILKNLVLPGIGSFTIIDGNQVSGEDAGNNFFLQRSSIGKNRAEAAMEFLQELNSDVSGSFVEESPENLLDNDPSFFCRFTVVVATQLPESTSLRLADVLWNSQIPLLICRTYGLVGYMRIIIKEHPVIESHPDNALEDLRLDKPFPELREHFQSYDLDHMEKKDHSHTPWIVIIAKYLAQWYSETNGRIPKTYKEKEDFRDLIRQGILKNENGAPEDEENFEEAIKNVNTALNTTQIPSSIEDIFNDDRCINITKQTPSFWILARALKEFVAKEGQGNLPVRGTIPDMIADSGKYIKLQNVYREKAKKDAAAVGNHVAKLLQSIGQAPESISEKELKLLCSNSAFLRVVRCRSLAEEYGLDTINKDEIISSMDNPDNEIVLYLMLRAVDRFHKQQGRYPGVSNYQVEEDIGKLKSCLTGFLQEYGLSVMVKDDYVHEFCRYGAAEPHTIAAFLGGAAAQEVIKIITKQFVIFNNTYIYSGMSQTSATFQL
PG9 Ab binder = binders of HIV-1 gp120 antibody PG9, primary screen, biochemical, TR-FRET. HIV-1 gp120 / PG9 antibody interaction. TR-FRET gp120-PG9 antibody binding. inhibition, % at 6.7 µM. actives 0.43% (n = 360,000). AID 624416, 2012; in the data active = inhibition above about 8.5%
NR2E3 ag-2 = inhibitors of NR2E3-RetCOR corepressor binding, primary screen, NR2E3 agonist project, biochemical, TR-FRET, GST-NR2E3, biotin-RetCOR; actives 0.12% (n = 320,000); inhibition of corepressor binding, % at 4.78 µM; 1536-well;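 active = percent inhibition above the cutoff of mean plus 3 SD of all tested compounds, set per screening campaign, cut at about 20% in these data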;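 also: 0% = DMSO wells and 100% = biotin wells as full block of FRET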
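system = GST-tagged NR2E3 plus biotinylated RetCOR corepressor | input = 1.35 nM GST-NR2E3 | also added = 7 nM biotin-RetCOR | schedule = 5 h incubation at 4 °C | measured by = TR-FRET with europium anti-GST and streptavidin-D2, 340 nm excitation | read-out = percent loss of FRET ratio relative to control wells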
NR1D1 mod conf = modulators of Rev-erb alpha DNA binding, confirmation, biochemical, FITC-DNA, fluorescence polarization, single point; shares compounds with Rev-erbA mod; 90 min; activation, % at 25 µM; actives 61% (n = 3,000); AID 1259319, 2017;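 active = activation at or above a set limit, or at least 3 SD above the negative control mean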;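 also: 0% = 35 nM protein with DMSO and 100% = 750 nM protein high control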
RORg DNA counter = modulation of RORgamma DNA binding, dose response, counter-screen for Rev-erb alpha modulator project, biochemical, fluorescence polarization, FITC-DNA; shares compounds with Rev-erbA mod; AID 1259320, 2017; IC50, µM; actives 8% (n = 910); purified RORgamma protein-FITC-DNA binding;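 active = Compounds whose fitted half-maximal concentration for disrupting protein-DNA binding is below 10 micromolar; the record names Rev-erb in its text, so the target is in doubt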
Starred values were filed as active, the others as inactive; i = inactive; x = no result given.

SMILES	NR2E3 ag-1	Rev-erbA mod	Neddyl block	PG9 Ab binder	NR2E3 ag-2	NR1D1 mod conf	others
COc1cc2c(cc1NC(=O)CSc1nnc(-c3cccc(Cl)c3)n1-c1ccccc1)oc1ccccc12	x	-0.3	x	x	x	x
COc1ccc(-c2nnc(NC(=O)Cc3ccccc3)s2)c(OC)c1	-1.8	40.8*	i	4.8	5.1	19.3*
COc1ccccc1N(C)S(=O)(=O)c1ccc(Cl)c(C(=O)OCc2c(C)noc2C)c1	1.1	18.1*	i	0.2	-1.4	16.8
CC1=C(C(=O)OC2CCCCC2)C(c2ccccc2Br)NC(=O)N1 (stereo not given)	-26.3	15.1*	i	0.0	1.9	15.2
Cc1ccc(C(=O)CSc2ncnc3sc4c(c23)CCCC4)cc1	-21.6	34.3*	i	-1.3	-0.4	18.4*
CC1(C)C(/C=C/C=C/C=C/C=C2\N(CCCCS(=O)(=O)O)c3ccc4ccccc4c3C2(C)C)=[N+](CCCCS(=O)(=O)[O-])c2ccc3ccccc3c21	-27.4	x	i	x	27.5*	x
O=C(NNc1c2ccccc2nc2ccccc12)c1cccc(O)c1	-9.1	19.8*	i	-12.4	-3.2	15.9
O=C(OC12CCCN(C1)/C(=C/c1ccccc1)C2)C1CCCC1 (stereo not given)	x	2.2	x	x	x	x
COc1cc2nc(-c3ccccc3)nc(N3CCCC3)c2cc1OC	x	41.6*	x	-3.0	x	24.6*
Cc1noc(C)c1-c1ccc(C(=O)NCCN2CCOCC2)c2occc12	0.5	0.8	i	-1.7	x	x
CSc1nnc2c3cc(F)ccc3n(Cc3ccccc3)c2n1	-2.9	59.3*	i	0.5	-0.4	47.3*	RORg DNA counter=>40
CN1C(=O)/C(=C/C=C2\SCCN2C)N(C)C1=S	-15.9	51.0*	i	-37.3	x	22.1*
CCOc1cc(/C=N/NC(=O)c2ccccc2OCc2ccc(F)cc2)ccc1O	6.7	4.5	i	-0.1	2.8	x
COc1cc(N/N=C/c2ccccc2O)ncn1	-107.0	-1.0	i	-2.9	-0.9	x
Cc1ccc(C(=O)NN2C(=O)/C(=C/c3cn(C)c4ccccc34)SC2=S)cc1	-7.2	8.8	i	-1.6	2.5	x
COc1cc(CNC(=O)c2cc(-c3ccc(F)cc3C)n[nH]2)cc(OC)c1	-15.8	-3.5	i	-1.2	x	x
S=C=Nc1ccc(N=C=S)cc1	x	-3.1	x	x	x	x
CCc1nc2ccc(C(=O)N(C)Cc3ccco3)cn2c1N(C)Cc1ccc(OC)cc1	-2.5	1.5	i	-2.2	x	x
Cc1ccc(C(=O)N2CCc3cc4c(cc3C2C)OCCCO4)cc1 (stereo not given)	16.8	-3.2	i	-1.8	0.3	x
C=C(C)Cc1c(C)c(C#N)c2nc3ccccc3n2c1N1CCCCC1	-16.8	24.8*	i	-1.4	1.8	4.2
Cc1ccc2nc(SCc3ccccc3)c(C=O)c(=O)n2c1	11.7	42.1*	i	1.7	-2.7	30.4*
Nc1ncnc2c1ncn2[C@@H]1O[C@H](CO)[C@H](O)C1O (stereo not given in full)	x	2.9	x	x	x	x
CCc1nc2ccc(C(=O)NCCCN3CCCC3=O)cn2c1N(CC)CCOC	-14.0	-1.3	i	-0.3	x	x
CCCCOCCCNC(=O)C[C@@H]1C[C@@]2(C(=O)OCC)CCC=C2N(Cc2ccc(Cl)cc2Cl)C1=O	15.0	-5.5	i	-1.1	x	x
CC(C)CSc1ncccc1-c1nc2ccccc2[nH]1	x	16.8*	x	x	x	11.3*
O=C(NCCCN1CCN(c2ccc(F)cc2)CC1)NCc1ccccc1	x	-3.0	x	x	x	x
CC(C)c1ccc(NC(=O)CSc2nc(-c3ccccc3F)nc3nc[nH]c23)cc1	-0.9	34.0*	i	-2.2	-1.5	18.4*
O=C(Nc1ccc(F)cc1F)C1CCN(c2ncnc3c2sc2cccc(F)c23)CC1	-82.7	32.6*	i	0.2	-2.3	27.3*
